Columns and labels:
K562 = experiment: Cell growth inhibition of human K562 cells after 48 hrs; assay type: functional, cell-based; conditions: K562, 48 h
Method in brief: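 K562 human chronic myelogenous leukemia cells cultured in Quantum 263 medium with streptomycin and penicillin G at 37 °C, 5% CO2. Seeded at 2 × 10⁵ cells/mL, exposed 48 h to compounds in DMSO/methanol 1:1 (vehicle 0.5%). Cells counted in Neubauer chamber and expressed as % of untreated control. Triplicate wells, three experiments. IC50 by nonlinear regression.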

Tubulin (Sus scrofa) = experiment: Inhibition of tubulin polymerization using porcine brain microtubule protein

SMILES | IC50 (K562) | IC50 (Tubulin (Sus scrofa))
O=C1c2cccc(Cl)c2/C(=N\O)c2cccc(Cl)c21 | 1600 nM | 
O=C1c2cccc(Cl)c2/C(=N/O)c2cccc(Cl)c21 | 1600 nM | 
COc1ccc(CO/N=C2\c3cccc(Cl)c3C(=O)c3cccc(Cl)c32)cc1 | > 12000 nM | > 10000 nM
O=C1c2ccccc2C(=NOCc2ccc([N+](=O)[O-])cc2)c2ccccc21 | > 11000 nM | 
COc1cc(CO/N=C2\c3cccc(Cl)c3C(=O)c3cccc(Cl)c32)cc(OC)c1OC | > 14000 nM | 
O=C1c2ccccc2C(=NOCc2ccccc2)c2ccccc21 | 7000 nM | 
O=C1c2c(Cl)cccc2C(=NO)c2cccc(Cl)c21 | > 9000 nM | 
COc1cc(C(=O)O/N=C2\c3cccc(Cl)c3C(=O)c3cccc(Cl)c32)cc(OC)c1OC | > 14000 nM | 
COc1cccc2c1C(=O)c1c(OC)cccc1C2=NO | 900 nM | 
COc1ccc(CON=C2c3cccc(OC)c3C(=O)c3c(OC)cccc32)cc1 | 3400 nM | > 10000 nM
COc1ccc(CON=C2c3cccc(Cl)c3C(=O)c3c(Cl)cccc32)cc1 | > 12000 nM | 
COc1cc(CON=C2c3ccccc3C(=O)c3ccccc32)cc(OC)c1OC | > 12000 nM | 
COc1ccc(S(=O)(=O)O/N=C2\c3cccc(Cl)c3C(=O)c3cccc(Cl)c32)cc1 | > 12000 nM | 
O=C1c2ccccc2C(=NO)c2ccccc21 | 3000 nM | 
COc1ccc(CON=C2c3cccc(OC)c3C(=O)c3c(OC)cccc32)cc1O | 2400 nM | > 10000 nM

Results, then the compound that gave them:

IC50 (K562) | IC50 (Tubulin (Sus scrofa)) | SMILES
12000 nM | > 10000 nM | COc1ccc(C(=O)O/N=C2\c3cccc(Cl)c3C(=O)c3cccc(Cl)c32)cc1
2000 nM |  | COc1ccc(C(=O)ON=C2c3ccccc3C(=O)c3ccccc32)cc1O
3000 nM |  | COc1cc(C(=O)ON=C2c3ccccc3C(=O)c3ccccc32)ccc1O
10000 nM |  | O=C1c2ccccc2C(=NOCc2ccc(Cl)cc2)c2ccccc21
> 12000 nM |  | COc1cc(C(=O)ON=C2c3ccccc3C(=O)c3ccccc32)cc(OC)c1OC
> 12000 nM |  | COc1ccc(C(=O)ON=C2c3cccc(Cl)c3C(=O)c3c(Cl)cccc32)cc1
3000 nM | > 10000 nM | COc1ccc(S(=O)(=O)ON=C2c3ccccc3C(=O)c3ccccc32)cc1
370 nM | 1050 nM | COc1ccc(CON=C2c3ccccc3C(=O)c3ccccc32)cc1
110 nM | 1430 nM | COc1ccc(CON=C2c3ccccc3C(=O)c3ccccc32)cc1O
3000 nM | > 10000 nM | COc1ccc(C(=O)ON=C2c3ccccc3C(=O)c3ccccc32)cc1
